This note sets out measurements from PubChem BioAssay.

Active and inactive are the calls of the source.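 The calls were made as follows, unless noted: active = growth inhibition above 25% in both replicates, a cutoff set 3 SD above the mean; inconclusive = above 25% in only one replicate; inactive = the rest.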

The nature of the first assay: S. cerevisiae growth inhibition in permissive medium (OD615), pilot counter-assay for S. cerevisiae lifespan shortening project, permissive growth control (AID 705). Particulars: OD615, 24 h, at 10 µM, active compounds read high. Summed up: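 System: engineered DeaD yeast; Medium: permissive raffinose/galactose medium; Compound dosing: 10 µM single dose, 0.25% DMSO; Incubation: 4 h cell pre-growth, 24 h exposure at 30 °C; Technique: OD at 615 nm; Evaluation: growth inhibition from lowered OD615 after 24 h.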
As to `CCOc1ccc(-n2c(Cc3cc(=O)[nH]c(=O)[nH]3)nnc2SCC(=O)NC2CCCC2)cc1`, the growth inhibition was -1.49% (inactive).
In the case of `Cc1cccc(CSc2nnc(-c3ccccn3)n2N)c1`, the growth inhibition was -6.39% (inactive).
Consider `CC1(C)C(c2ccc(Cl)cc2)=[N+]([O-])C2(CCCC/C2=N\O)N1O` (stereo not drawn), for which the growth inhibition was -15.4% (inactive).
The same measure, in the same setting: as for `COc1ccc(OCc2nnc3n2N=C(c2ccc(OC)cc2)CS3)cc1`, the figure is 7.92% (inactive); as for `COc1ccc(-c2ccc(=O)n(CC(=O)N3CCN(c4ccccc4OC)CC3)n2)cc1`, -4.48% (inactive).
For `CC(C)=CC1C(C(=O)Nc2ccc(Br)cn2)C1(C)C` (stereo not drawn), the growth inhibition is -14.6% (inactive).
Still for that read-out and setting: under `Cc1ccc(-n2c(C)cc(C(=O)OCC(=O)N(C)C3CCS(=O)(=O)C3)c2C)cc1` (stereo not drawn) stands -15.9% (inactive); under `CC(C)Cc1ccc(C#N)c(SCC(N)=O)n1`, -8.16% (inactive).
Still for that read-out and setting: under `Cc1csc2nc(CNS(=O)(=O)N(C)C)cn12` stands 4.64% (inactive); under `CN(C)c1ccc(NC(=O)c2cccc(N3C(=O)CCC3=O)c2)cc1`, 5.53% (inactive); under `Cn1c(Cn2c(=O)sc3ccccc32)nnc1SCc1cccnc1`, -3.75% (inactive).
Same read-out and setting: as for `CCCn1c(=S)[nH]c2cc(C(=O)NCC3CCCO3)ccc2c1=O` (stereo not drawn), the figure is -1.52% (inactive).
Take `O=C(Nc1nnc(-c2ccc3c(c2)OCCO3)o1)c1ccc(Cc2ccccc2)cc1`: the growth inhibition is -7.6% (inactive).
On the same count and under the same terms, as for `COc1ccccc1OCC(=O)NC1CCCCCC1`, the figure is -5.33% (inactive).
For the compound `COc1cccc(-n2c(=O)[nH]cc(C(=O)Nc3ccc(NC(C)=O)cc3)c2=O)c1`, the growth inhibition was -13.3% (inactive).
Same read-out and setting: under `CCCC1(C(=O)O)NC(c2ccccc2O)C2C(=O)N(c3cccc(Cl)c3)C(=O)C21` (stereo not drawn) stands 6.45% (inactive); under `CCCC(=O)NCCCCNC(=O)CCC`, 2.78% (inactive).
In the case of `CCc1ccccc1NC1c2ccccc2C(=O)N1Cc1ccco1` (stereo not drawn), the growth inhibition was -4.26% (inactive).
`CC(C)C(NS(=O)(=O)c1ccc2c(c1)oc(=O)n2C)C(=O)N1CCN(c2ccccc2F)CC1` (stereo not drawn): the growth inhibition was -11% (inactive).
Consider `CC1(C)NC(C)(C)c2nonc2/C1=N\O`, for which the growth inhibition is -15.2% (inactive).
Still for that read-out and setting: under `CC(C)NS(=O)(=O)c1ccc2c(c1)oc(=O)n2C` stands -2.26% (inactive); under `CCn1c(SCC(=O)Nc2nnc(C)s2)nc2c(c1=O)SC(C)C2` (stereo not drawn), -0.875% (inactive); under `CCOc1ccccc1N1C(=O)CC(Nc2ccc(N3CCOCC3)cc2)C1=O` (stereo not drawn), -0.205% (inactive).
Same read-out and setting: as for `COc1ccc(-n2nnc3c(=O)n(CC(=O)OCc4ccccc4)cnc32)cc1`, the figure is 0.92% (inactive); as for `O=C(Cn1cc2c(n1)CCCC2)NCc1cccc(Cl)c1`, 4.46% (inactive).
Same read-out and setting: as for `Cc1cc2cc(CNC(=O)Cc3cccs3)ccc2n1C`, the figure is -14.6% (inactive); as for `c1ccc(-c2noc(CN3CCN(c4ccccc4)CC3)n2)cc1`, -8.41% (inactive).
In the case of `O=C(CC1Sc2ncnn2C1=O)Nc1ccc(Br)cc1` (stereo not drawn), the growth inhibition is -5.64% (inactive).
On the same count and under the same terms, under `COc1ccc(C2NC(=O)NC(O)(C(F)(F)F)C2C(=O)c2ccc(C)cc2)cc1` (stereo not drawn) stands 6.2% (inactive).
As to `Cc1c(C(=O)Nc2ccc(F)cc2)oc2ccc(S(=O)(=O)N3CCCC3)cc12`, the growth inhibition is -14.8% (inactive).
Same read-out and setting: under `O=C(Nn1nnnc1Nc1ccccc1)C12CC3CC(CC(C3)C1)C2` stands -3.62% (inactive); under `Cn1c(=O)n(C)c2cc(CN3C(=O)OC(C)(C)C3(C)O)ccc21` (stereo not drawn), 2.22% (inactive); under `CCOC(=O)N1CCC(NC(=O)CS(=O)(=O)Cc2nc(-c3ccc(C)cc3)oc2C)CC1`, -20.3% (inactive).
On the same count and under the same terms, under `COc1ccc(O)c(C(=O)c2cnn(C(=O)c3cc(C)oc3C)c2)c1` stands -9.76% (inactive); under `Cn1nnnc1SCc1ccc(F)cc1`, -3.69% (inactive); under `O=C(Nc1ccccc1Cl)N1CCN(c2ccc3nnc(-c4ccccc4)n3n2)CC1`, 6.99% (inactive).
On the same count and under the same terms, under `Cc1nc2sc(C(c3cccs3)N3CCN(Cc4ccccc4)CC3)c(O)n2n1` (stereo not drawn) stands -7.44% (inactive); under `COc1ccc(Cc2nnc(-c3cccc(C)c3)o2)cc1OC`, -11.4% (inactive); under `COc1ccc(NC(=O)CN(c2cc(C)cc(C)c2)S(=O)(=O)c2c(C)n[nH]c2C)cc1`, -9.19% (inactive).

Another assay can be described thus: S. cerevisiae growth inhibition in restrictive medium, OD615, pilot screen, restrictive growth control, yeast lifespan reduction project (AID 706;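 active = growth inhibition above a set limit, 3 SD over mean compound inhibition, in both replicates, cut at about 43% in these data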;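 also: modified DeaD lifespan yeast strain shifted to restrictive glucose medium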). The following applies: OD615, 48 h, at 10 µM, active compounds read high. The method in brief:
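Material: modified S. cerevisiae; buffer or medium: CSMM-D glucose medium; doses: one concentration, 10 µM final, 0.25% DMSO; incubation: 48 h compound exposure at 30 °C; detection: optical density at 615 nm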
With `CCOc1ccc(-n2c(Cc3cc(=O)[nH]c(=O)[nH]3)nnc2SCC(=O)NC2CCCC2)cc1`, the growth inhibition is 4.62% (inactive).
Consider `Cc1cccc(CSc2nnc(-c3ccccn3)n2N)c1`, for which the growth inhibition is 14.2% (inactive).
In the case of `CC1(C)C(c2ccc(Cl)cc2)=[N+]([O-])C2(CCCC/C2=N\O)N1O` (stereo not drawn), the growth inhibition was -4.64% (inactive).
As for `COc1ccc(OCc2nnc3n2N=C(c2ccc(OC)cc2)CS3)cc1`, the growth inhibition was 57.4% (active).
With `COc1ccc(-c2ccc(=O)n(CC(=O)N3CCN(c4ccccc4OC)CC3)n2)cc1`, the growth inhibition is 12% (inactive).
Take `CC(C)=CC1C(C(=O)Nc2ccc(Br)cn2)C1(C)C` (stereo not drawn): the growth inhibition is -19.1% (inactive).
The same measure, in the same setting: as for `Cc1ccc(-n2c(C)cc(C(=O)OCC(=O)N(C)C3CCS(=O)(=O)C3)c2C)cc1` (stereo not drawn), the figure is -17.3% (inactive).
As to `CC(C)Cc1ccc(C#N)c(SCC(N)=O)n1`, the growth inhibition is -9.82% (inactive).
For the compound `Cc1csc2nc(CNS(=O)(=O)N(C)C)cn12`, the growth inhibition was 19.6% (inactive).
Still for that read-out and setting: under `CN(C)c1ccc(NC(=O)c2cccc(N3C(=O)CCC3=O)c2)cc1` stands 4.7% (inactive); under `Cn1c(Cn2c(=O)sc3ccccc32)nnc1SCc1cccnc1`, 2.86% (inactive); under `CCCn1c(=S)[nH]c2cc(C(=O)NCC3CCCO3)ccc2c1=O` (stereo not drawn), 7.49% (inactive).
`O=C(Nc1nnc(-c2ccc3c(c2)OCCO3)o1)c1ccc(Cc2ccccc2)cc1`: the growth inhibition was 6.34% (inactive).
The same measure, in the same setting: under `COc1ccccc1OCC(=O)NC1CCCCCC1` stands -8.23% (inactive).
`COc1cccc(-n2c(=O)[nH]cc(C(=O)Nc3ccc(NC(C)=O)cc3)c2=O)c1`: the growth inhibition was 4% (inactive).
As to `CCCC1(C(=O)O)NC(c2ccccc2O)C2C(=O)N(c3cccc(Cl)c3)C(=O)C21` (stereo not drawn), the growth inhibition was 7.74% (inactive).
Turning to `CCCC(=O)NCCCCNC(=O)CCC`, the growth inhibition was 2.44% (inactive).
The same measure, in the same setting: as for `CCc1ccccc1NC1c2ccccc2C(=O)N1Cc1ccco1` (stereo not drawn), the figure is 12.8% (inactive).
`CC(C)C(NS(=O)(=O)c1ccc2c(c1)oc(=O)n2C)C(=O)N1CCN(c2ccccc2F)CC1` (stereo not drawn): the growth inhibition was -9.9% (inactive).
Turning to `CC1(C)NC(C)(C)c2nonc2/C1=N\O`, the growth inhibition was -9.79% (inactive).
The same measure, in the same setting: as for `CC(C)NS(=O)(=O)c1ccc2c(c1)oc(=O)n2C`, the figure is 2.4% (inactive).
In the case of `CCn1c(SCC(=O)Nc2nnc(C)s2)nc2c(c1=O)SC(C)C2` (stereo not drawn), the growth inhibition was -16.4% (inactive).
Still for that read-out and setting: under `CCOc1ccccc1N1C(=O)CC(Nc2ccc(N3CCOCC3)cc2)C1=O` (stereo not drawn) stands 7.53% (inactive); under `COc1ccc(-n2nnc3c(=O)n(CC(=O)OCc4ccccc4)cnc32)cc1`, 1.45% (inactive).
Regarding `O=C(Cn1cc2c(n1)CCCC2)NCc1cccc(Cl)c1`, the growth inhibition was 5.37% (inactive).
Still for that read-out and setting: as for `Cc1cc2cc(CNC(=O)Cc3cccs3)ccc2n1C`, the figure is 3.17% (inactive); as for `c1ccc(-c2noc(CN3CCN(c4ccccc4)CC3)n2)cc1`, 2.94% (inactive).
In the case of `O=C(CC1Sc2ncnn2C1=O)Nc1ccc(Br)cc1` (stereo not drawn), the growth inhibition is -9.71% (inactive).
On to `COc1ccc(C2NC(=O)NC(O)(C(F)(F)F)C2C(=O)c2ccc(C)cc2)cc1` (stereo not drawn), for which the growth inhibition is -7.89% (inactive).
Take `Cc1c(C(=O)Nc2ccc(F)cc2)oc2ccc(S(=O)(=O)N3CCCC3)cc12`: the growth inhibition was -6.18% (inactive).
The same measure, in the same setting: under `O=C(Nn1nnnc1Nc1ccccc1)C12CC3CC(CC(C3)C1)C2` stands -2.85% (inactive); under `Cn1c(=O)n(C)c2cc(CN3C(=O)OC(C)(C)C3(C)O)ccc21` (stereo not drawn), 0.365% (inactive); under `CCOC(=O)N1CCC(NC(=O)CS(=O)(=O)Cc2nc(-c3ccc(C)cc3)oc2C)CC1`, -37.1% (inactive).
On the same count and under the same terms, as for `COc1ccc(O)c(C(=O)c2cnn(C(=O)c3cc(C)oc3C)c2)c1`, the figure is -11.3% (inactive).
With `Cn1nnnc1SCc1ccc(F)cc1`, the growth inhibition was -4.48% (inactive).
Consider `O=C(Nc1ccccc1Cl)N1CCN(c2ccc3nnc(-c4ccccc4)n3n2)CC1`, for which the growth inhibition is 29.4% (inactive).
For the compound `Cc1nc2sc(C(c3cccs3)N3CCN(Cc4ccccc4)CC3)c(O)n2n1` (stereo not drawn), the growth inhibition was -19.6% (inactive).
Still for that read-out and setting: under `COc1ccc(Cc2nnc(-c3cccc(C)c3)o2)cc1OC` stands 2.94% (inactive); under `COc1ccc(NC(=O)CN(c2cc(C)cc(C)c2)S(=O)(=O)c2c(C)n[nH]c2C)cc1`, -1.92% (inactive).
